In article PMC4339026 (Biopolymers, 2014):

Tests used:
[1] = target: T1, meprin β (Homo sapiens, UniProt Q16820); assay: Meprin β HTS FRET assay, dose response; assay type: biochemical
T1 sequence (Q16820 62-614 limits assumed): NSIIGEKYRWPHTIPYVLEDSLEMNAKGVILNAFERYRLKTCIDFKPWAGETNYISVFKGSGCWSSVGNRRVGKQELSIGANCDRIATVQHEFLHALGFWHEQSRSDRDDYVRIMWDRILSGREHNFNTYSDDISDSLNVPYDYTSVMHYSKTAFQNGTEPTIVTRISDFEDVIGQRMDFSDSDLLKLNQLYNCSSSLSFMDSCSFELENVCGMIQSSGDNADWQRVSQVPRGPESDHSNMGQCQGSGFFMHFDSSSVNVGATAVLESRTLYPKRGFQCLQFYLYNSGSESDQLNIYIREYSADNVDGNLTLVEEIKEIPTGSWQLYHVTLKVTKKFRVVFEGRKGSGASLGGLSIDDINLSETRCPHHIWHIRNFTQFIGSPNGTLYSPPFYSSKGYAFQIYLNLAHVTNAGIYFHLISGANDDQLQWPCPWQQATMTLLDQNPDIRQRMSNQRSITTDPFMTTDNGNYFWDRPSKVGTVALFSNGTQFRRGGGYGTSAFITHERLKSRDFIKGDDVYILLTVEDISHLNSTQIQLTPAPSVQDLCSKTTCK
Method in brief: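 Trypsin-activated meprin β (trypsin removed on immobilized ovomucoid) in 50 mM Hepes, 0.01% Brij-35, pH 7.5, added as 2x (0.15 nM) solution. Pin-transferred inhibitor was preincubated 30 min at RT. 2x (20 μM) (MCA)-EDEDED-(K-ε-DNP) was then added, run 1 h at RT, and read at ex 324/em 393 nm. A 3-fold dilution series was run in quadruplicate, and % inhibition was fitted with a 4-parameter equation. DMSO final was 0.1% or 1.0%.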

[2] = target: T2, MMP-2 (Homo sapiens, UniProt P08253); assay: Selectivity testing against zinc metalloproteases: MMP-2; assay type: biochemical; details: read-out: IC50 MMP-2; n = 3 Mean ± SD
T2 sequence (P08253 110-660): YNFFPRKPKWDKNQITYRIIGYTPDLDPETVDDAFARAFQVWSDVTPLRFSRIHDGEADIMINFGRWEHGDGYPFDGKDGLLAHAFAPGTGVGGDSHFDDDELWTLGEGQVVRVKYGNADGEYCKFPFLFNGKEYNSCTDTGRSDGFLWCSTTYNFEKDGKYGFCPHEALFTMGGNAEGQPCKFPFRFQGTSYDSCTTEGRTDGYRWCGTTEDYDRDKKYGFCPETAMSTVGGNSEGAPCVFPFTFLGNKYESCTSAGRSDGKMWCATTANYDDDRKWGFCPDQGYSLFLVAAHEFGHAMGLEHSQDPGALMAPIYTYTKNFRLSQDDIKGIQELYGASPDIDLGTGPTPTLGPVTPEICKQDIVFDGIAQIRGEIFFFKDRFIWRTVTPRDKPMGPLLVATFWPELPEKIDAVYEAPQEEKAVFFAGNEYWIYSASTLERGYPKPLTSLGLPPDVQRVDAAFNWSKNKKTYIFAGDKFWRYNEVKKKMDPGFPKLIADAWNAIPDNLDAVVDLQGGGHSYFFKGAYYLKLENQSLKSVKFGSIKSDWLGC

O=C(Nc1cc(C(=O)Nc2ccc(S(=O)(=O)O)cc2S(=O)(=O)O)cc(C(=O)Nc2ccc(S(=O)(=O)O)cc2S(=O)(=O)O)c1)Nc1cc(C(=O)Nc2ccc(S(=O)(=O)O)cc2S(=O)(=O)O)cc(C(=O)Nc2ccc(S(=O)(=O)O)cc2S(=O)(=O)O)c1 [NF449, 4,4′,4″,4‴-[Carbonyl-bis[imino-5,1,3-benzenetriylbis-(carbonyl-imino)]]tetrakis(benzene-1,3-disulfonic acid)]
meprin β dose response behaviour ([1]; dose response experiment, data not shown): did not exhibit the same effect
potency differential meprin β versus meprin α ([1]; ratio of IC50 values): > 1000 fold
selectivity ratio meprin β versus MMP-8 ([1]; ratio of IC50 values): approximately 12 fold
IC50 ([1]; read-out: IC50 Meprin β, selectivity testing, n = 3 Mean ± SD): 0.07 ± 0.005 µM
IC50 [2]: 6 ± 0.5 µM
